Published values collected from several papers.
Protocols differ between the studies behind these lines.
REN: Renin (REN, Homo sapiens, UniProt P00797)
CDK4: Cyclin-dependent kinase 4 (CDK4, Homo sapiens, UniProt P11802)

| Structure (SMILES) | target | assay | setting | inhibition |
| --- | --- | --- | --- | --- |
| c1ccc(C(NCCNC(c2ccccc2)c2ccccc2)c2ccccc2)cc1 | REN | enzyme activity, inhibitor | 10 µM | 30% |
| CCOC(=O)[C@H]1Cc2c(cc([N+](=O)[O-])cc2[N+](=O)[O-])[C@@H](O)[C@@]12C(=O)Nc1cccc(Br)c12 | CDK4 | cell-free assay, inhibitor, TR-FRET | 1 µM | 45.6% |
| CCOC(=O)c1ccc(OC(=O)CCCCCNC(=N)N)cc1 | REN | enzyme activity, inhibitor | 10 µM | 0% |
| CCOC(=O)[C@H]1Cc2c(cc([N+](=O)[O-])cc2[N+](=O)[O-])[C@@H](O)[C@@]12C(=O)Nc1ccc(C)cc12 | CDK4 | cell-free assay, inhibitor, TR-FRET | 1 µM | 67.8% |
| CC(C)C[C@H](NC(=O)[C@H](Cc1ccccc1)NC(=O)c1cnccn1)B(O)O | Chymotrypsinogen A (Bos taurus, UniProt P00766) | enzyme activity, inhibitor | 33 µM | 53% |
| CCOC(=O)[C@H]1Cc2c(cc([N+](=O)[O-])cc2[N+](=O)[O-])[C@@H](O)[C@@]12C(=O)Nc1ccc(Cl)cc12 | CDK4 | cell-free assay, inhibitor, TR-FRET | 1 µM | 70.2% |
| COCCCOc1cc(C[C@@H](C[C@H](N)[C@@H](O)C[C@H](C(=O)NCC(C)(C)C(N)=O)C(C)C)C(C)C)ccc1OC | REN | enzyme activity, inhibitor | 100 pM | 0% |
| C#Cc1n[nH]c2c(-c3cn(C(C)c4ccccn4)c(=O)[nH]c3=O)cc(F)cc12 (stereo not drawn) | Ephrin type-A receptor 5 (EPHA5, Homo sapiens, UniProt P54756) | enzyme activity, inhibitor | 1 µM | 4% |
| CCOC(=O)[C@H]1Cc2c(cc([N+](=O)[O-])cc2[N+](=O)[O-])[C@@H](O)[C@@]12C(=O)Nc1cc(Br)ccc12 | CDK4 | cell-free assay, inhibitor, TR-FRET | 1 µM | 59% |
| CN(C)C(=O)COC(=O)Cc1ccc(OC(=O)c2ccc(NC(=N)N)cc2)cc1 | REN | enzyme activity, inhibitor | 10 µM | 1% |
| C#Cc1n[nH]c2c(-c3cn([C@@H](C)c4ccccc4)c(=O)[nH]c3=O)cc(F)cc12 | Fibroblast growth factor receptor 3 (FGFR3, Homo sapiens, UniProt P22607) | enzyme activity, inhibitor | 0.1 µM | -2.7% |
| CCOC(=O)[C@H]1Cc2c(cc([N+](=O)[O-])cc2[N+](=O)[O-])[C@@H](O)[C@@]12C(=O)Nc1ccc(F)cc12 | CDK4 | cell-free assay, inhibitor, TR-FRET | 1 µM | 53.9% |
| Cc1ncc(C)n2nc(/C=C/c3nc(N4CCCC4)cc(N4CCOCC4)n3)nc12 | Amine oxidase [flavin-containing] A (Maoa, Rattus norvegicus, UniProt P21396) | ligand displacement | 10 µM | 2% |
| Cn1cc(-c2cc(F)cc(N3CCn4c(cc5c4CCCC5)C3=O)c2CO)cc(Nc2ccc(N3CCN(C4COC4)CC3)cn2)c1=O | Serine/threonine-protein kinase MRCK beta (CDC42BPB, Homo sapiens, UniProt Q9Y5S2) | enzyme activity, inhibitor | 0.1 µM | 2% |
| COc1cc(Nc2ncc(F)c(Nc3ccc4c(n3)NC(=O)C(C)(C)O4)n2)cc(OC)c1OC | Cyclin-G-associated kinase (GAK, Homo sapiens, UniProt O14976) | binding | 10 µM | 95% |
